Measurements from PubChem BioAssay.
The source made the active and inactive calls.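 The calls were made as follows, unless noted: active = inhibition above 20% together with a positive visual image hit; inconclusive = visual image hit but inhibition not above 20%; inactive = no visual image hit.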

Legend:
[1] = inhibitors of TNFa-induced NFkB p65 translocation, primary screen, imaging, HUVEC, MLSMR starter and 10KST1 sets (AID 438); settings: HUVEC TNFa-induced p65 nuclear translocation; cell count: measured here: nuclei count (cytotoxicity indicator), at 2.08 µM; inhibition: at 2 µM, stronger effect = higher value, 0% TNFa-plus-vehicle, 100% no-TNFa wells;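 also: compound added about 3h40 before a 20 min TNFalpha stimulation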;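 as to inhibition: signal is the nuclear over cytoplasmic p65 intensity ratio per well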
[2] = reduction of polyQ htt aggregates in cells – imaging, exon1htt(103Q)mCFP cells, high-content imaging, primary screen (AID 483;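 active = visual image review flags a hit and inhibition of aggregation exceeds 20%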;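 also: compound exposure lasted 3 days before fixation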;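 as to nuclei count: percent of the per-plate median nuclei count of sample wells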); settings: exon1htt(103Q)mCFP cell line, aggregate imaging, at 2 µM; inhibition of aggregation: stronger effect = higher value; nuclei count: measured here: cell count, toxicity
[3] = endothelial E-selectin expression blockers – imaging, HUVEC, immunofluorescence, MLSMR starter and 10KST1 sets, primary screen (AID 487;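 active = visually confirmed hit in the image check and inhibition above 20%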;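 as to inhibition: signal is fraction of cell area covered by stained E-selectin grains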;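 as to nuclei count: 100% = median nuclei count of all wells on the same plate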); settings: HUVEC TNFalpha-induced E-selectin immunofluorescence imaging, at 2 µM; inhibition: stronger effect = higher value; nuclei count: measured here: cell number, toxicity
[4] = target: Voltage-gated potassium channel subunit beta-2 (Rattus norvegicus) (UniProt P62483); test: inhibitors of rat Kvbeta2 reductase activity – biochemical, NADPH fluorescence, primary screen (AID 622;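 active = fluorescence slope higher than the sample average by over 3 SD, cut at about -0.22 in these data, passing the limit was not always enough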;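 also: slope of raw intensity against log time taken from 70 to 1610 s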); settings: recombinant KvBeta, 4-cyanobenzaldehyde reduction, at 10 µM, stronger effect = higher value
Voltage-gated potassium channel subunit beta-2 (Rattus norvegicus), sequence (P62483 whole entry, looked up): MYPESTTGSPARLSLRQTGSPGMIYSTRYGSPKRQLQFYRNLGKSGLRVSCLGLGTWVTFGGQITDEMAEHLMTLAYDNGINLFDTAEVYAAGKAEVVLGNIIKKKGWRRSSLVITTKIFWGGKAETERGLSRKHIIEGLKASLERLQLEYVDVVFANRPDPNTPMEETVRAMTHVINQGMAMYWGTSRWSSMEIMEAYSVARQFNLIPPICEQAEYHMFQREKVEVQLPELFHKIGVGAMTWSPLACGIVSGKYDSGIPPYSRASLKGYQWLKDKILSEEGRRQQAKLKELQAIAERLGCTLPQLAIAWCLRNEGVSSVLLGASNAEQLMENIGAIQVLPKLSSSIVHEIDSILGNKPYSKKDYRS

[5] = target: Voltage-gated potassium channel subunit beta-2 (Rattus norvegicus) (UniProt P62483); test: enhancers of rat Kvbeta2 NADPH turnover – biochemical, NADPH fluorescence, primary screen (AID 623;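 active = NADPH fluorescence slope more negative than the mean of all samples by about 3 SD, 99.7% confidence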;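 also: fluorescence intensity change per second fitted from 20 to 320 s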); settings: Recombinant KvBeta, NADPH fluorescence decrease slope, 10 min; at 10 µM; stronger effect = lower value
[6] = target: Muscarinic acetylcholine receptor M4 (Homo sapiens) (UniProt P08173); test: M4-linked GIRK flux change, two-sided – cell-based, HEK293 M4/GIRK, thallium flux, BTC-AM, M4 allosteric agonist project, primary screen (AID 625;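 active = fluorescence slope after compound addition differing from the mean of all tested samples at 99.7% confidence, mostly higher but some lower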;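 also: thallium influx through GIRK channels coupled to M4 in HEK293 cells with BTC-AM dye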); settings: at 10 µM, actives lie on both sides
Muscarinic acetylcholine receptor M4 (Homo sapiens), sequence (P08173 whole entry, looked up): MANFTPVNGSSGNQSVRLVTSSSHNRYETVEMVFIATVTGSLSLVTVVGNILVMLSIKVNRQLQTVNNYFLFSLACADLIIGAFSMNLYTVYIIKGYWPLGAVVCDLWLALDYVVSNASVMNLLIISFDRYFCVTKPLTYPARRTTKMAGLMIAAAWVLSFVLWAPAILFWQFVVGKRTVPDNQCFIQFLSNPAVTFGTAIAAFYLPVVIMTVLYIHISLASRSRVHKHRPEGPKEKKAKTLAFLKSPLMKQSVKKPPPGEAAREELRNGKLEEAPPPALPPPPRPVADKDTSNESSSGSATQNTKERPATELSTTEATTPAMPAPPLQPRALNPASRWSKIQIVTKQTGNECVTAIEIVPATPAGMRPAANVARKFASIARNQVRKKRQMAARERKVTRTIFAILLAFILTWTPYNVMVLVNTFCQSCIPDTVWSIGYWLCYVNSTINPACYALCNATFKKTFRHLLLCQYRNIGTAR
Outline: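 Material – HEK293 cells with M4 receptor and GIRK channels · Buffer or medium – pH 7.3 thallium assay buffer · Doses – one dose, 10 µM final · Timing – cells overnight at 37 °C, BTC-AM loading 1 h, reads 2 min total · Measured by – kinetic fluorescence with BTC-AM dye · Controls – carbachol and DMSO controls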

[7] = blockers of RIG-like receptor reporter activation – cell-based, Sendai virus stimulus, luciferase, 10K MLSCN set, TLR/RLR signaling modifier project, primary screen (AID 602276;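 active = inhibition at or above 50% at 10 µM; inactive = inhibition below 50%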;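 also: firefly luciferase from ISG56 promoter only with Renilla not read in this screen; 0% = Sendai virus plus DMSO and 100% = medium plus DMSO without virus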); settings: HEK293 RL24 IRF3 luciferase reporter, at 10 µM, stronger effect = higher value
[8] = TLR3 IRF3 reporter activation blockers – cell-based, poly I:C stimulus, luciferase, 10K MLSCN set, primary screen (AID 602277;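 active = inhibition of the reporter signal at or above 50%; inactive = inhibition below 50%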); settings: HEK293-TLR3 RL24 IRF3 luciferase reporter, at 10 µM, stronger effect = higher value

Row | Structure (SMILES) | cell count [1] | inhibition [1] | inhibition of aggregation [2] | nuclei count [2] | inhibition [3] | nuclei count [3] | fluorescence slope [4] | NADPH fluorescence slope [5] | fluorescence slope [6] | inhibition [7] | inhibition [8]
1 | CC(C)CCNC(=O)NC(=O)CN1C(=O)NC2(CCCCC2)C1=O | 560 | -14.9% (inactive) | 13.2% (inactive) | 106% | -209% (inactive) | 87% | -0.498 (inactive) | 7.2e-05 (inactive) | 0.00636 (inactive) | -8.08% (inactive) | -2.49% (inactive)
2 | O=C(NCCO)c1scc2c1OCCO2 | 572 | -12.8% (inactive) | 7.6% (inactive) | 97.2% | -15.2% (inactive) | 104% | -0.327 (inactive) | 6.5e-05 (inactive) | 0.00603 (inactive) | 16.6% (inactive) | 19.5% (inactive)
3 | CCCn1c(NC(=O)C2COc3ccccc3O2)nc2ccccc21 (configuration not stated) | 496 | 1% (inactive) | -4.8% (inactive) | 98.3% | -56% (inactive) | 102% | -0.467 (inactive) | 0.000114 (inactive) | 0.00578 (inactive) | 15.8% (inactive) | 17.5% (inactive)
4 | O=C(Nc1cccc(C(F)(F)F)c1)c1cccnc1N1CCCC1 | 360 | 4.5% (inactive) | -13% (inactive) | 105% | -32.4% (inactive) | 118% | -0.531 (inactive) | 2.1e-05 (inactive) | 0.00477 (inactive) | 16.2% (inactive) | 28.2% (inactive)
5 | CCOC(=O)Nc1c(C(=O)OC)[nH]c2cccc(OC)c12 | 526 | -0.5% (inactive) | -15.7% (inactive) | 109% | -32.4% (inactive) | 126% | -0.478 (inactive) | 3e-05 (inactive) | 0.00517 (inactive) | -7.18% (inactive) | -3.25% (inactive)
6 | C=CCOc1ccc(C2C(C(=O)c3ccco3)=C(O)C(=O)N2Cc2cccnc2)cc1 (configuration not stated) | 341 | -7.7% (inactive) | -11.2% (inactive) | 107% | -61.9% (inactive) | 103% | -0.543 (inactive) | -0.000128 (inactive) | 0.00458 (inactive) | 17.4% (inactive) | 14.5% (inactive)
7 | CN(C(=O)CSc1nc2c(c(=O)[nH]1)CCCC2)C1CCCCC1 | 820 | -0.9% (inactive) | -33.2% (inactive) | 117% | -253% (inactive) | 120% | -0.504 (inactive) | 4e-05 (inactive) | 0.00553 (inactive) | 4.83% (inactive) | 18.3% (inactive)
8 | COc1ccccc1OCc1ccc(C(=O)OCC2CCCO2)o1 (configuration not stated) | 640 | -5% (inactive) | -10.7% (inactive) | 73.2% | 0.1% (inactive) | 113% | -0.503 (inactive) | -0.000334 (inactive) | 0.00535 (inactive) | -10.8% (inactive) | -24.7% (inactive)
9 | O=C(OCCCN1C(=O)c2ccccc2C1=O)c1ccco1 | 643 | -2.2% (inactive) | 17.8% (inactive) | 96.8% | 33.4% (inactive) | 98.5% | -0.482 (inactive) | 4.2e-05 (inactive) | 0.00571 (inactive) | -6.62% (inactive) | -11.6% (inactive)
10 | COC(=O)c1c(NC(=O)c2ccc(S(=O)(=O)N3CCOCC3)cc2)sc2c1CCN(C)C2 | 296 | -9.1% (inactive) | 3% (inactive) | 117% | -25.5% (inactive) | 114% | -0.483 (inactive) | -5.3e-05 (inactive) | 0.0054 (inactive) | -9.85% (inactive) | 15.9% (inactive)
11 | COc1ccccc1CNC(=O)C1CCN(S(=O)(=O)N2CCCCC2)CC1 | 571 | -1.8% (inactive) | 4.5% (inactive) | 102% | -44.6% (inactive) | 89.6% | -0.426 (inactive) | -3.4e-05 (inactive) | 0.00585 (inactive) | 14% (inactive) | 21.7% (inactive)
12 | CCN1CCN(c2nc(-c3cccnc3)nc3ccccc23)CC1 | 598 | 11.2% (inactive) | -11.6% (inactive) | 94.7% | -58.2% (inactive) | 103% | -0.468 (inactive) | 2.1e-05 (inactive) | 0.00671 (inactive) | 12.9% (inactive) | 37.7% (inactive)
13 | CCC(c1nnnn1CCOC)N(Cc1ccc(C)cc1)Cc1cc2cc(OC)ccc2[nH]c1=O (configuration not stated) | 519 | 1.9% (inactive) | 11.8% (inactive) | 99.2% | -127% (inactive) | 134% | -0.565 (inactive) | -5.3e-05 (inactive) | 0.00576 (inactive) | 19% (inactive) | 27.8% (inactive)
14 | Cc1ccc2[nH]c(=O)c(CN(CCCO)S(=O)(=O)c3c(C)ccc4nsnc34)cc2c1 | 334 | -2.5% (inactive) | -11.4% (inactive) | 103% | -54.5% (inactive) | 120% | -0.459 (inactive) | -3e-05 (inactive) | 0.00552 (inactive) | 11.1% (inactive) | 29.7% (inactive)
15 | CC1CCN(C(=O)c2ccc(C(=O)N3CCC(C)CC3)cc2)CC1 | 348 | 4.7% (inactive) | 2.4% (inactive) | 95.8% | 33.2% (inactive) | 76.8% | -0.459 (inactive) | -3e-05 (inactive) | 0.00464 (inactive) | 12.9% (inactive) | 12.8% (inactive)
16 | COc1ccccc1NC(=O)C1=C(C)Nc2ncnn2C1c1ccc(C)o1 (configuration not stated) | 355 | 14.6% (inactive) | 24.5% (inactive) | 90.6% | 56.5% (inactive) | 85.1% | -0.554 (inactive) | -0.000118 (inactive) | 0.00338 (inactive) | 19.9% (inactive) | 20.2% (inactive)
17 | O=C(C1CCN(S(=O)(=O)N2CCC3(CC2)OCCO3)CC1)N1CCOCC1 | 648 | 14.8% (inactive) | 17.5% (inactive) | 89.1% | 28.9% (inactive) | 96.9% | -0.571 (inactive) | -8.3e-05 (inactive) | 0.00319 (inactive) | -6.46% (inactive) | -2.34% (inactive)
18 | COc1cc(C2C3=C(CC(C)(C)CC3=O)Nc3c2c(=O)[nH]c(=O)n3Cc2ccccc2)ccc1O (configuration not stated) | 271 | 15% (inactive) | -4.8% (inactive) | 104% | -45.4% (inactive) | 114% | -0.463 (inactive) | -8e-05 (inactive) | 0.00547 (inactive) | 9.34% (inactive) | 5.06% (inactive)
19 | C=C(C)CSc1nnc2[nH]c(=O)cc(N)n12 | 371 | 0% (inactive) | 31.5% (inactive) | 54.8% | -70.9% (inactive) | 116% | -0.458 (inactive) | -6e-05 (inactive) | 0.00517 (inactive) | 15.7% (inactive) | 14.4% (inactive)
20 | COc1ccc(CCNS(=O)(=O)c2ccc3c(c2)OCCO3)cc1 | 361 | 4.2% (inactive) | 2.3% (inactive) | 102% | 33.5% (inactive) | 106% | -0.466 (inactive) | -3.5e-05 (inactive) | 0.00491 (inactive) | 14.6% (inactive) | 16.5% (inactive)
21 | COc1cccc(C2C(C#N)=C(N)OC3=C2C(=O)CCC3)c1OC(=O)c1ccco1 (configuration not stated) | 384 | 4.7% (inactive) | -12.3% (inactive) | 103% | 52.8% (inactive) | 88.3% | -0.513 (inactive) | -3.8e-05 (inactive) | 0.00509 (inactive) | 12.4% (inactive) | 10.4% (inactive)
22 | Cc1ccc(O)c(C(=O)c2cc(C#N)c(=O)n(CC3CCCO3)c2)c1 (configuration not stated) | 449 | -20.3% (inactive) | 33.7% (active) | 70.1% | 82.1% (active) | 53.1% | -0.561 (inactive) | -4.5e-05 (inactive) | 0.00669 (inactive) | 15% (inactive) | 24.8% (inactive)
23 | Cc1ccc2nc(NC(=O)C3CCN(S(=O)(=O)c4cccc5nsnc45)CC3)sc2c1 | 540 | 0% (inactive) | -1.9% (inactive) | 105% | 38.3% (inactive) | 100% | -0.414 (inactive) | -9.1e-05 (inactive) | 0.00593 (inactive) | -4.97% (inactive) | -45% (inactive)
24 | CCC(=O)N1CCc2cc(OC)c(OC)cc2C1COc1ccc(C(=O)OC)cc1 (configuration not stated) | 767 | -20.4% (inactive) | -5.1% (inactive) | 128% | 36.5% (inactive) | 108% | -0.543 (inactive) | -2e-05 (inactive) | 0.00388 (inactive) | 23.8% (inactive) | 6.29% (inactive)
25 | COc1ccccc1N1CCN(C(=O)c2oc3cc(C)c(C)cc3c2C)CC1 | 355 | 1.3% (inactive) | -10.8% (inactive) | 101% | -46.9% (inactive) | 87.3% | -0.546 (inactive) | 2.2e-05 (inactive) | 0.00423 (inactive) | 21.1% (inactive) | 15% (inactive)
26 | Cc1cccc(OCC(=O)Nc2ccccc2N2CCN(C(=O)C(C)C)CC2)c1C | 232 | -21.4% (inactive) | 6% (inactive) | 73.8% | -26.3% (inactive) | 68.6% | -0.585 (inactive) | -2.3e-05 (inactive) | 0.00511 (inactive) | 15.5% (inactive) | 25.9% (inactive)
27 | O=C(Cn1ncc2ccccc21)N1CCN(c2cccc(C(F)(F)F)c2)CC1 | 659 | -5.8% (inactive) | 1.3% (inactive) | 114% | -16.1% (inactive) | 122% | -0.378 (inactive) | -2.5e-05 (inactive) | 0.00602 (inactive) | 12% (inactive) | 21.1% (inactive)
